In ChEMBL document CHEMBL1151690, “The design, synthesis, and anti-tumor mechanism study of N-phosphoryl amino acid modified resveratrol analogues” (Bioorg Med Chem, 2008):
Activity calls are given as the source filed them. The calls are words filed in the database; no cut-off is given here.

Tests used:
HeLa = test: Antiproliferative activity against human HeLa cells after 72 hrs by MTT assay; format: functional, cell-based
Summary of the method: (§1)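 IC50 from 72 h of compound treatment, reported as the mean ± SEM of three experiments, with significance set at P < 0.05.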

CNE-2 [1] = test: Induction of apoptosis in human CNE2 cells assessed as late stage apoptotic cell count at 50 uM after 24 hrs by Annexin-V-FITC/PI binding assay; format: functional
Summary of the method: (§2)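 CNE-2 cells were treated at 5, 10, 25 or 50 μM for 24 h, collected, washed in ice-cold PBS, stained with Annexin-V-FITC and PI, and analysed by flow cytometry. Annexin-V+/PI− cells were counted as early apoptotic and double-positive cells as late apoptotic.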

[2] = Antiproliferative activity against human CNE1 cells after 72 hrs by MTT assay; format: functional, cell-based; details: CNE
Summary of the method: (§3)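 MTT assay. Cells were grown in DMEM with 10% FBS, penicillin and streptomycin at 37 °C in 5% CO2, seeded in 96-well plates and exposed to compounds at 0.5–100 μM for 72 h. They were then given MTT (5 mg/ml) for 4 h, the formazan was dissolved in DMSO and A595 was read. IC50 is the mean ± SEM of three experiments.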

CNE-2 [3] = test: Induction of apoptosis in human CNE2 cells assessed as early stage apoptotic cell count at 25 uM after 24 hrs by Annexin-V-FITC/PI binding assay; format: functional; summary of the method: as §2
CNE-2 [4] = test: Induction of apoptosis in human CNE2 cells assessed as increase in caspase 9 activity at 50 uM upto 24 hrs; format: functional, cell-based
Summary of the method: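 CNE-2 cells were treated at 50 μM for 0, 2, 4, 8, 14 and 24 h, trypsinized, PBS-washed and lysed on ice for 15 min. Lysates were spun at 20,000g at 4 °C, and 0.1 mg protein (Bradford) was incubated with Ac-LEHD-pNA for 2 h at 37 °C. pNA release was recorded at A405.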

CNE-2 [5] = test: Antiproliferative activity against human CNE2 cells at 3.45 uM by MTT assay; format: functional, cell-based; details: TDE = time-dependent effect
[6] = (§4) Antiproliferative activity against human CNE2 cells after 72 hrs by MTT assay; format: functional, cell-based; details: CNE-2, 72 h; summary of the method: as §3
CNE-2 [7] = test: as §4; format: functional, cell-based; summary of the method: as §3
CNE-2 [8] = test: Induction of apoptosis in human CNE2 cells assessed as late stage apoptotic cell count at 5 uM after 24 hrs by Annexin-V-FITC/PI binding assay; format: functional; summary of the method: as §2
CNE-2 [9] = test: Induction of apoptosis in human CNE2 cells assessed as late stage apoptotic cell count at 25 uM after 24 hrs by Annexin-V-FITC/PI binding assay; format: functional; summary of the method: as §2
CNE-2 [10] = test: Induction of apoptosis in human CNE2 cells assessed as caspase 3-mediated PARP cleavage at 50 uM after 24 hrs by enhanced chemiluminescence detection; format: functional, cell-based
Summary of the method: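 CNE-2 cells were treated at 50 μM for 24 h and lysed on ice for 30 min in Tris/EDTA/NaCl/SDS/Triton/deoxycholate/PMSF buffer. Cytosolic protein (25 μg, 15,000g supernatant) was run on 12% SDS-PAGE and blotted to nitrocellulose. Blots were probed with anti-PARP (1:1000) in milk block, and the 89 kDa cleaved band was detected by ECL.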

CNE-2 [11] = test: Induction of apoptosis in human CNE2 cells assessed as early stage apoptotic cell count at 10 uM after 24 hrs by Annexin-V-FITC/PI binding assay; format: functional; summary of the method: as §2
CNE-2 [12] = test: Induction of apoptosis in human CNE2 cells assessed as early stage apoptotic cell count at 5 uM after 24 hrs by Annexin-V-FITC/PI binding assay; format: functional; summary of the method: as §2
CNE-2 [13] = test: Induction of apoptosis in human CNE2 cells assessed as intracellular ROS production visualized by DCFH-DA after 30 hrs by FACS analysis; format: functional, cell-based
Summary of the method: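 CNE-2 cells were treated at 50 μM for 0–30 h (0, 2, 4, 6, 8, 13, 19, 24, 30 h), trypsinized, centrifuged and PBS-washed. They were loaded with DCFH-DA (10 μM) at 37 °C for 30 min, and the percentage of cells with higher DCF fluorescence was measured by FACS.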

CNE-2 [14] = test: Induction of apoptosis in human CNE2 cells assessed as early stage apoptotic cell count at 50 uM after 24 hrs by Annexin-V-FITC/PI binding assay; format: functional; summary of the method: as §2
K562 = test: Antiproliferative activity against human K-562 cells after 72 hrs by MTT assay; format: functional, cell-based; details: K562, 72 h; summary of the method: as §1
[15] = Cell cycle arrest in human CNE2 cells assessed as accumulation at sub-G0-G1 phase visualized by propidium iodide staining at 50 uM after 24 hrs by flow cytometry; format: functional, cell-based; details: CNE-2
Summary of the method: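 CNE-2 cells were treated at 50 μM for 24 h, stained with propidium iodide and analysed by flow cytometry of DNA-content histograms. Apoptotic events were scored as the sub-G0–G1 population, and the cell-cycle phase distribution was also recorded.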

CNE-2 [16] = test: Induction of apoptosis in human CNE2 cells assessed as DNA fragmentation at 50 uM after 24 hrs by agarose gel electrophoresis; format: functional, cell-based
Summary of the method: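 CNE-2 cells were treated at 50 μM for 24 h, with untreated cells as control. DNA was obtained by standard digestion and organic extraction, run on a 2% agarose gel and stained with ethidium bromide to detect ladders.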

CNE-2 [17] = test: Induction of apoptosis in human CNE2 cells assessed as late stage apoptotic cell count at 10 uM after 24 hrs by Annexin-V-FITC/PI binding assay; format: functional; summary of the method: as §2
CNE-2 [18] = test: Antiproliferative activity against human CNE2 cells at 5.19 uM by MTT assay; format: functional, cell-based; details: TDE = time-dependent effect
CNE-2 [19] = test: Antiproliferative activity against human CNE2 cells at 9.86 uM by MTT assay; format: functional, cell-based; details: TDE = time-dependent effect
Summary of the method: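 CNE-2 nasopharyngeal carcinoma cells were grown in DMEM with 10% FBS and penicillin/streptomycin at 37 °C under 5% CO2. Cells were seeded in 96-well plates and exposed to compound at 0.5–100 µM for 24, 48 or 72 h; tabulated values are from 72 h. MTT (5 mg/ml) was added for 4 h, formazan dissolved in DMSO, A595 read. IC50 reported as mean ± SEM, three experiments.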

CNE-2 [20] = test: Antiproliferative activity against human CNE2 cells at 5.06 uM by MTT assay; format: functional, cell-based; details: TDE = time-dependent effect

SMILES	IC50 [2] [µM]	IC50 [6] [µM]	further results
COc1cc(/C=C/c2ccc(NC(=O)CCCCNP(=O)(OC(C)C)OC(C)C)cc2)cc(OC)c1	5.67	3.45	IC50 (HeLa): 5.62 µM; Activity (CNE-2 [1]): 66.79%; Activity (CNE-2 [3]): 21.24%; Activity (CNE-2 [4]): Active; Activity (CNE-2 [5]): tde; Activity (CNE-2 [7]): Dose-dependent effect; Activity (CNE-2 [8]): 9.86%; Activity (CNE-2 [9]): 41.12%; Activity (CNE-2 [10]): Active; Activity (CNE-2 [11]): 16.24%; Activity (CNE-2 [12]): 6.45%; Activity (CNE-2 [13]): Active; Activity (CNE-2 [14]): 18.78%; IC50 (K562): 5.32 µM; Activity [15]: 91.6%; Activity (CNE-2 [16]): Active; Activity (CNE-2 [17]): 22.51%
CC(C)OP(=O)(NCCCCC(=O)Nc1ccc(/C=C/c2ccccc2)cc1)OC(C)C	6.36	5.19	Activity (CNE-2 [18]): tde; IC50 (HeLa): 9.75 µM; Activity (CNE-2 [7]): Dose-dependent effect; Activity (CNE-2 [10]): Active; IC50 (K562): 9.58 µM; Activity [15]: 45.3%; Activity (CNE-2 [16]): Active
COc1cc(/C=C/c2ccc(NC(=O)[C@@H](NP(=O)(OC(C)C)OC(C)C)C(C)C)cc2)cc(OC)c1	116	77.4	
COc1cc(/C=C/c2ccc(NC(=O)[C@H](Cc3ccccc3)NP(=O)(OC(C)C)OC(C)C)cc2)cc(OC)c1	43.4	9.83	
CC(C)OP(=O)(NCC(=O)Nc1ccc(/C=C/c2ccccc2)cc1)OC(C)C	7.5	7.01	
CC(C)OP(=O)(N[C@@H](C)C(=O)Nc1ccc(/C=C/c2ccccc2)cc1)OC(C)C	25.4	12.8	
COc1cc(/C=C/c2ccc(NC(=O)[C@H](CC(C)C)NP(=O)(OC(C)C)OC(C)C)cc2)cc(OC)c1	55.3	14.3	
CC(C)C[C@H](NP(=O)(OC(C)C)OC(C)C)C(=O)Nc1ccc(/C=C/c2ccccc2)cc1	54.3	65.6	
COc1cc(/C=C/c2ccc(NC(=O)[C@@H]3CCCN3P(=O)(OC(C)C)OC(C)C)cc2)cc(OC)c1	8.11	9.86	IC50 (HeLa): 9.53 µM; Activity (CNE-2 [7]): Dose-dependent effect; Activity (CNE-2 [10]): Active; Activity (CNE-2 [19]): tde; IC50 (K562): 9.15 µM; Activity [15]: 32.1%; Activity (CNE-2 [16]): Active
Nc1ccc(/C=C/c2ccccc2)cc1 [(E)-4-STYRYLANILINE]	54.5	98.7	
CC(C)OP(=O)(OC(C)C)N1CCC[C@H]1C(=O)Nc1ccc(/C=C/c2ccccc2)cc1	10.1	12.2	
Oc1ccc(/C=C/c2cc(O)cc(O)c2)cc1 [RESVERATROL]	67.6	52.3	
COc1cc(/C=C/c2ccc(NC(=O)[C@H](C)NP(=O)(OC(C)C)OC(C)C)cc2)cc(OC)c1	29.2	11.7	
CC(C)OP(=O)(NCCC(=O)Nc1ccc(/C=C/c2ccccc2)cc1)OC(C)C	29.8	6.81	
COc1cc(/C=C/c2ccc(NC(=O)CCCNP(=O)(OC(C)C)OC(C)C)cc2)cc(OC)c1	12.3	15.2	
COc1cc(/C=C/c2ccc(NC(=O)CCCCCNP(=O)(OC(C)C)OC(C)C)cc2)cc(OC)c1	6.37	5.06	IC50 (HeLa): 6.41 µM; Activity (CNE-2 [20]): tde; Activity (CNE-2 [7]): Dose-dependent effect; Activity (CNE-2 [10]): Active; IC50 (K562): 6.89 µM; Activity [15]: 57%; Activity (CNE-2 [16]): Active
CC(C)OP(=O)(N[C@@H](Cc1ccccc1)C(=O)Nc1ccc(/C=C/c2ccccc2)cc1)OC(C)C	83.7	92.1	
CC(C)OP(=O)(NCCCC(=O)Nc1ccc(/C=C/c2ccccc2)cc1)OC(C)C	9.03	6.47	
CC(C)OP(=O)(N[C@H](C(=O)Nc1ccc(/C=C/c2ccccc2)cc1)C(C)C)OC(C)C	49.3	128	
COc1cc(/C=C/c2ccc(NC(=O)CCNP(=O)(OC(C)C)OC(C)C)cc2)cc(OC)c1	10.1	8.19	
CC(C)OP(=O)(NCCCCCC(=O)Nc1ccc(/C=C/c2ccccc2)cc1)OC(C)C	8.58	24.3	
COc1cc(/C=C/c2ccc(NC(=O)CNP(=O)(OC(C)C)OC(C)C)cc2)cc(OC)c1	8.91	7.12	
